Assay results: ChEMBL document CHEMBL4406852, “Combating fluconazole-resistant fungi with novel β-azole-phenylacetone derivatives” (Eur J Med Chem, 2019)
≈ marks a conversion by molar mass, not a printed value.

Experiments:
[1] = Cytotoxicity against human A549 cells assessed as cell survival at 10 uM/l incubated for 24 hrs by MTT assay relative to control; type: cell-based; conditions: read-out: Activity
In short: (§1)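 A549 cells were seeded at 3000 per well in RPMI 1640 and held 16 h at 37 °C, 5% CO2. Medium was then replaced with medium holding DMSO-dissolved compound at final 0.08, 0.4, 2.0 or 10 µM/L and incubated 24 h. MTT was added for 4 h and absorbance read at 490 nm to give survival.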

[2] = system: Candida albicans; experiment: Antifungal activity against Candida albicans SC5314 assessed as reduction in fungal growth incubated for 24 hrs by serial dilution method; type: functional; conditions: SC5314, 24 h
In short: (§2)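 MIC by CLSI broth microdilution in RPMI 1640 buffered to pH 7.0 with MOPS. Compounds dissolved in DMSO and serially diluted to final 0.03–16 or 0.125–64 µg/mL. Inoculum 1–5 × 10^3 CFU/mL. Incubation 35 °C, 24 h. Drug-free growth and fungus-free blank controls. MIC is the lowest concentration preventing visible growth.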

[3] = target: T1, Lanosterol 14-alpha demethylase (Candida albicans (strain SC5314 / ATCC MYA-2876) (Yeast), UniProt P10613); experiment: Inhibition of Candida albicans CYP51 assessed as increase in sterol level at 0.015 ug/ml incubated for 18 hrs by GC/MS analysis relative to control; parameters: scale not given: the % may be the effect or the level left
In short: (§3)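 C. albicans SC5314 was grown in RPMI 1640 with 0.015 µg/mL compound, or fluconazole 0.25 µg/mL, about 18 h at 30 °C with shaking at 200 rpm. Cells were pelleted and washed with PBS, then saponified 60 min at 80 °C in ethanol/pyrogallol/60% KOH. Nonsaponifiable sterols were extracted three times with heptane and analysed by GC-MS.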

[4] = target: T1, Lanosterol 14-alpha demethylase; experiment: Inhibition of Candida albicans CYP51 assessed as increase in eburicol level at 0.015 ug/ml incubated for 18 hrs by GC/MS analysis relative to control; parameters: scale not given: the % may be the effect or the level left; in short: as §3
[5] = system: Candida albicans; experiment: Antifungal activity against fluconazole-resistant Candida albicans 17 assessed as reduction in fungal growth incubated for 24 hrs by serial dilution method; type: functional; conditions: Candida albicans, 17, 24 h
In short: (§4)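 Fluconazole-resistant C. albicans clinical isolates (17# and CaR from AIDS patients; 632, 901, 904 from clinic) tested by CLSI broth dilution MIC in RPMI 1640 buffered to pH 7.0 with MOPS. Compounds dissolved in DMSO, serially diluted to final 0.03–16 or 0.125–64 μg/mL; inoculum 1–5 × 10^3 CFU/mL; 35 °C, 24 h. MIC = lowest concentration inhibiting visible growth; fluconazole and itraconazole as controls.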

[6] = Cytotoxicity against human A549 cells assessed as cell survival at 2 uM/l incubated for 24 hrs by MTT assay relative to control; type: cell-based; conditions: read-out: Activity; in short: as §1
[7] = target: T1, Lanosterol 14-alpha demethylase; experiment: Inhibition of Candida albicans CYP51 assessed as ergosterol level at 0.015 ug/ml incubated for 18 hrs by GC/MS analysis (reference value: 100%); parameters: scale not given: the % may be the effect or the level left; in short: as §3
[8] = Cytotoxicity against human A549 cells assessed as cell survival at 0.4 uM/l incubated for 24 hrs by MTT assay relative to control; type: cell-based; conditions: read-out: Activity; in short: as §1
[9] = system: Candida albicans; experiment: Antifungal activity against fluconazole-resistant Candida albicans 901 assessed as reduction in fungal growth incubated for 24 hrs by serial dilution method; type: functional; conditions: Candida albicans, 901, 24 h; in short: as §4
[10] = system: Candida parapsilosis; experiment: Antifungal activity against Candida parapsilosis GIM 2.190 assessed as reduction in fungal growth incubated for 24 hrs by serial dilution method; type: functional; conditions: Lodderomyces parapsilosis, GIM 2.190, 24 h; in short: as §2
[11] = target: T1, Lanosterol 14-alpha demethylase; experiment: Inhibition of Candida albicans CYP51 assessed as increase in 14alpha-methyl ergosta-8,24(28)-dien-3beta,6alpha-diol level at 0.015 ug/ml incubated for 18 hrs by GC/MS analysis relative to control; parameters: scale not given: the % may be the effect or the level left; in short: as §3
[12] = system: Nakaseomyces glabratus; experiment: Antifungal activity against Candida glabrata assessed as reduction in fungal growth incubated for 24 hrs by serial dilution method; type: functional; in short: as §2
[13] = system: Candida albicans; experiment: Antifungal activity against fluconazole-resistant Candida albicans CaR assessed as reduction in fungal growth incubated for 24 hrs by serial dilution method; type: functional; in short: as §4
[14] = Cytotoxicity against human A549 cells assessed as cell survival at 0.08 uM/l incubated for 24 hrs by MTT assay relative to control; type: cell-based; conditions: read-out: Activity; in short: as §1
[15] = target: T1, Lanosterol 14-alpha demethylase; experiment: Inhibition of Candida albicans CYP51 assessed as increase in lanosterol level at 0.015 ug/ml incubated for 18 hrs by GC/MS analysis relative to control; parameters: scale not given: the % may be the effect or the level left; in short: as §3
[16] = system: Candida tropicalis; experiment: Antifungal activity against Candida tropicalis GIM 2.183 assessed as reduction in fungal growth incubated for 24 hrs by serial dilution method; type: functional; conditions: GIM 2.183, 24 h; in short: as §2
[17] = system: Candida albicans; experiment: Antifungal activity against fluconazole-resistant Candida albicans 632 assessed as reduction in fungal growth incubated for 24 hrs by serial dilution method; type: functional; conditions: Candida albicans, 632, 24 h; in short: as §4
[18] = system: Candida albicans; experiment: Antifungal activity against Candida albicans GIM 2.194 assessed as reduction in fungal growth incubated for 24 hrs by serial dilution method; type: functional; conditions: GIM 2.194, 24 h; in short: as §2
[19] = system: Candida albicans; experiment: Antifungal activity against fluconazole-resistant Candida albicans 904 assessed as reduction in fungal growth incubated for 24 hrs by serial dilution method; type: functional; conditions: Candida albicans, 904, 24 h; in short: as §4
[20] = target: T1, Lanosterol 14-alpha demethylase; experiment: Inhibition of Candida albicans CYP51 assessed as increase in lanosterol level at 0.25 ug/ml incubated for 18 hrs by GC/MS analysis relative to control; parameters: scale not given: the % may be the effect or the level left
In short: (§5)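 Candida albicans SC5314 grown in RPMI 1640 with agitation (200 rpm) for ~18 h at 30 °C, with 0.25 µg/mL fluconazole as a comparator alongside the test compound. Cells were pelleted (3000g, 10 min), PBS-washed thrice, and saponified 60 min at 80 °C in ethanol, ethanolic pyrogallol and 60% KOH. Nonsaponifiable sterols were extracted thrice with heptane and profiled by GC-MS.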

[21] = target: T1, Lanosterol 14-alpha demethylase; experiment: Inhibition of Candida albicans CYP51 assessed as increase in eburicol level at 0.25 ug/ml incubated for 18 hrs by GC/MS analysis relative to control; parameters: scale not given: the % may be the effect or the level left; in short: as §5
[22] = target: T1, Lanosterol 14-alpha demethylase; experiment: Inhibition of Candida albicans CYP51 assessed as ergosterol level at 0.25 ug/ml incubated for 18 hrs by GC/MS analysis (reference value: 100%); parameters: scale not given: the % may be the effect or the level left; in short: as §5
[23] = target: T1, Lanosterol 14-alpha demethylase; experiment: Inhibition of Candida albicans CYP51 assessed as increase in 14alpha-methyl ergosta-8,24(28)-dien-3beta,6alpha-diol level at 0.25 ug/ml incubated for 18 hrs by GC/MS analysis relative to control; parameters: scale not given: the % may be the effect or the level left; in short: as §5
[24] = target: T1, Lanosterol 14-alpha demethylase; experiment: Inhibition of Candida albicans CYP51 assessed as increase in sterol level at 0.25 ug/ml incubated for 18 hrs by GC/MS analysis relative to control; parameters: scale not given: the % may be the effect or the level left; in short: as §5

T1 sequence (P10613 whole entry): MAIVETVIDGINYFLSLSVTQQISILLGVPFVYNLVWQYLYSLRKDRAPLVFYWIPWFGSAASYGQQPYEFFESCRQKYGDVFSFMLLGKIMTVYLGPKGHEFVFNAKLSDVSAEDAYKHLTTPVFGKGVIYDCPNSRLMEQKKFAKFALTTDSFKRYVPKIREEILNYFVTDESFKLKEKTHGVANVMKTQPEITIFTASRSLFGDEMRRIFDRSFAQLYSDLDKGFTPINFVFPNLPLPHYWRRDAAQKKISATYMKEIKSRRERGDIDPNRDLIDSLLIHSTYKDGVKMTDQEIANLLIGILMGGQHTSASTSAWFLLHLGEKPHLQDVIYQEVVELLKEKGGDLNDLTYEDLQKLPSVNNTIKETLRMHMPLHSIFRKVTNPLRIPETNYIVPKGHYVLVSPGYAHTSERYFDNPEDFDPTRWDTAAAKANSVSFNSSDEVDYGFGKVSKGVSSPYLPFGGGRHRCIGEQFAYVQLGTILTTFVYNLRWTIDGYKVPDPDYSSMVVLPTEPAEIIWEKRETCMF

| SMILES | viability at 24 h, 10 µM [1] | MIC [2] | MIC [5] | viability at 24 h, 2 µM [6] | viability at 24 h, 0.4 µM [8] | MIC [9] | MIC [10] | MIC [12] | MIC [13] | viability at 24 h, 0.08 µM [14] | MIC [16] | MIC [17] | MIC [18] | MIC [19] | further results |
| --- | --- | --- | --- | --- | --- | --- | --- | --- | --- | --- | --- | --- | --- | --- | --- |
| Cc1ccc(C(=O)C(Cn2ccnc2)NC(=O)c2ccc(-c3ccccc3)c(F)c2)cc1 (stereo not given) | 92.5% | 0.03 µg/mL (≈ 0.0702 µM) | 2 µg/mL (≈ 4.68 µM) | 97% | 100% | 16 µg/mL (≈ 37.4 µM) | 0.125 µg/mL (≈ 0.292 µM) | 0.125 µg/mL (≈ 0.292 µM) | 1 µg/mL (≈ 2.34 µM) | 100% | 0.03 µg/mL (≈ 0.0702 µM) | 16 µg/mL (≈ 37.4 µM) | 0.06 µg/mL (≈ 0.14 µM) | 16 µg/mL (≈ 37.4 µM) | Activity [3]: 3.04 to 5.85%; Activity [4]: 9.56%; Activity [7]: 41.99%; Activity [11]: 13.26%; Activity [15]: 23.17% |
| OC(Cn1cncn1)(Cn1cncn1)c1ccc(F)cc1F [FLUCONAZOLE] | 95.3% | 0.5 µg/mL (≈ 1.63 µM) | > 64 µg/mL | 95.7% | 99.1% | > 64 µg/mL | 2 µg/mL (≈ 6.53 µM) | 4 µg/mL (≈ 13.1 µM) | > 64 µg/mL | 100% | 0.5 µg/mL (≈ 1.63 µM) | > 64 µg/mL | 2 µg/mL (≈ 6.53 µM) | > 64 µg/mL | Activity [20]: 16.74%; Activity [21]: 4.27%; Activity [22]: 63%; Activity [23]: 5.15%; Activity [24]: 1.54 to 5.07% |
| O=C(NC(Cn1ccnc1)C(=O)c1ccccc1F)c1ccc(-c2ccccc2)cc1 (stereo not given) | 100% | 0.125 µg/mL (≈ 0.302 µM) | 8 µg/mL (≈ 19.3 µM) | 100% | 100% | 0.25 µg/mL (≈ 0.605 µM) | 0.125 µg/mL (≈ 0.302 µM) | 2 µg/mL (≈ 4.84 µM) | 1 µg/mL (≈ 2.42 µM) | 100% | 1 µg/mL (≈ 2.42 µM) | 0.5 µg/mL (≈ 1.21 µM) | 0.125 µg/mL (≈ 0.302 µM) | < 0.125 µg/mL | – |
| O=C(NC(Cn1ccnc1)C(=O)c1cccc(Cl)c1)c1ccc(-c2ccccc2)cc1 (stereo not given) | 96.3% | 0.03 µg/mL (≈ 0.0698 µM) | > 64 µg/mL | 97.2% | 97.4% | 1 µg/mL (≈ 2.33 µM) | 0.125 µg/mL (≈ 0.291 µM) | 0.125 µg/mL (≈ 0.291 µM) | > 64 µg/mL | 100% | 0.03 µg/mL (≈ 0.0698 µM) | 4 µg/mL (≈ 9.3 µM) | 0.06 µg/mL (≈ 0.14 µM) | 4 µg/mL (≈ 9.3 µM) | – |
| O=C(NC(Cn1ccnc1)C(=O)c1ccc(F)cc1)c1ccc(-c2ccccc2)cc1F (stereo not given) | 86.8% | 0.06 µg/mL (≈ 0.139 µM) | 2 µg/mL (≈ 4.64 µM) | 100% | 100% | > 64 µg/mL | 0.125 µg/mL (≈ 0.29 µM) | 0.125 µg/mL (≈ 0.29 µM) | 2 µg/mL (≈ 4.64 µM) | 100% | 0.125 µg/mL (≈ 0.29 µM) | > 64 µg/mL | 0.25 µg/mL (≈ 0.579 µM) | 8 µg/mL (≈ 18.5 µM) | – |
